TRPC4 potent – positive allosteric modulators of TRPC4, primary screen, cell-based, mouse TRPC4beta, HEK293 mu-opioid, Fluo-4 calcium; Short transient receptor potential channel 4 (Mus musculus), Q9QUQ5; DAMGO EC20, Fluo-4 Ca2+ flux; stronger effect = higher value; B-score at 10 µM; actives 0.42% (n = 310,000);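 active means B-score of calcium response area above 5 SD of library B-scores, with initial fluorescence ratio within 5 SD of library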;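 further: B-score of integrated fluorescence ratio over time as area under calcium response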
TRPC6 inh – mouse TRPC6 channel inhibitors, primary screen, cell-based, HEK293, membrane potential dye | B-score at 10 µM | actives 1.1% (n = 310,000) | ACh-evoked depolarization; stronger effect = lower value | Short transient receptor potential channel 6 (Mus musculus), Q61143;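 active means B-score under library mean minus 3 SD, initial fluorescence not abnormally high, positive integrated signal ratio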;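 further: B-score derived from integrated fluorescence ratio over the kinetic read; more negative B-score means stronger inhibition of depolarization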
TRPC4 inh – inhibitors of mouse TRPC4 channel, primary screen, Fluo4 calcium, HEK293 TRPC4beta/mu-opioid cells. DAMGO-evoked Fluo4 calcium flux; stronger effect = lower value. actives 0.39% (n = 300,000). B-score at 10 µM. Short transient receptor potential channel 4 (Mus musculus), Q9QUQ5;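 active means B-score over 3 SD under the library average, no early fluorescence shift, positive overall ratio signal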
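test system = HEK293 cells with stable TRPC4beta plus mu-opioid receptor expression | detection = Fluo4 Ca2+ flux fluorescence | read-out = integrated fluorescence ratio relative to baseline, converted to per-well B score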
TRPC6 act – mouse TRPC6 channel activators, primary screen, cell-based, HEK293, membrane potential dye | Short transient receptor potential channel 6 (Mus musculus), Q61143 | HEK293-TRPC6 membrane potential dye fluorescence; stronger effect = higher value | actives 0.13% (n = 310,000) | B-score at 10 µM | AID 2550, 2010;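 active means B-score of the integrated fluorescence ratio above library mean plus 3 SD, and starting fluorescence ratio within library mean plus 5 SD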;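 further: higher score means more depolarization so channel activation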
TRPC4 agonist – activators of mouse TRPC4 channel, primary screen, Fluo4 calcium, HEK293 TRPC4beta/mu-opioid cells; actives 0.49% (n = 310,000); B-score at 10 µM; Fluo4 calcium fluorescence; stronger effect = higher value;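 active means B-score above 5 SD of library B-scores, and initial fluorescence ratio not above library mean plus 5 SD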;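 further: positive B-score marks a calcium rise read as TRPC4 activation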
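Incubation: 45 min room-temperature Fluo4 loading, 110 s read / System: HEK293 cells stably co-expressing mouse TRPC4beta and mu-opioid receptor / Signal: Fluo4 fluorescence, kinetic / Control set: buffer (low) and maximal DAMGO (high) / Measure: integrated baseline-normalised fluorescence ratio, converted to per-well B score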
Kir21 block – inhibitors of mouse Kir2.1 inward-rectifier potassium channel | Inward rectifier potassium channel 2 (Mus musculus), P35561 | HEK293-Kir2.1, FluxOR thallium flux fluorescence; stronger effect = lower value | B-score at 10 µM | actives 0.85% (n = 310,000) | AID 1672, 2009;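 active means fluorescence ratio B-score at or below minus 3 SD of library scores, with starting-brightness B-score within 2 SD, cut at about -4.2 in these data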;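 further: channel flux triggered by added potassium and thallium sulfate stimulus; B-score of peak minus minimum fluorescence over baseline after thallium stimulus; more negative B-score means stronger Kir2.1 block with less thallium influx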
* marks the source's active call; other numbers are inactive results; i = inactive. Compounds with a hit are over-represented: about 2.9% of the library has one in this group of screens.

SMILES	TRPC4 potent	TRPC6 inh	TRPC4 inh	TRPC6 act	TRPC4 agonist	Kir21 block
Cc1c(CN2CCC(n3nccc3NC(=O)C3CC3)CC2)[nH]c2ccccc12	i	i	i	i	64*	-2.1
CCN(CC)CCNC(=O)C1CCN(S(=O)(=O)c2c(C)noc2/C=C/c2ccccc2F)CC1	i	i	i	i	i	-4.59*
COc1ccc(-c2csc3nc(C)nc(N4CCN(C(C)=O)CC4)c23)cc1OC	i	i	i	i	i	1.46
COCCCNc1nc2ccccc2nc1NS(=O)(=O)c1ccc(C)cc1C	i	i	i	i	i	0.69
Oc1ccccc1/C=N/NC(=S)NC1CC2CC1C1C=CCC21 (configuration not stated)	i	i	-8*	i	i	0.03
O=C(c1ccc(Cl)s1)N1CCN(C23CC4CC(CC(C4)C2)C3)CC1	i	i	i	i	i	0.19
CCCSc1nc2c3c(sc2c(=O)[nH]1)CC(C)(CC)OC3 (configuration not stated)	i	i	i	i	i	-0.47
CCOc1cccc(CNCCSc2nnnn2C)c1	i	i	i	i	i	1.41
CCCCCc1c(O)nc(SCCN(C)C)[nH]c1=O	i	i	i	i	93*	0.05
Cc1ccc(C)c2[nH]c(=O)c(CN(Cc3nnnn3C3CCCCC3)CC3CCCO3)cc12 (configuration not stated)	i	i	-6*	i	i	0.01
Cc1cccc(C(=O)NCCC(=O)Nc2ccc(C#N)cc2)c1	i	i	i	i	i	-0.04
Cc1ccc(/C=c2/sc3n(c2=O)CCCN=3)o1	i	i	i	i	i	-1.57
CN(Cc1ccccc1)Cc1nc2c(c(=O)n(C)c(=O)n2C)n1CCCc1ccccc1	37*	i	i	i	i	-2.68
CC(C)(c1ccccc1)c1ccc(OCC(O)CN2CCCC2)cc1 (configuration not stated)	i	i	i	i	i	-5.27*
CCN(C(=S)NCc1ccccc1)c1ccccc1	i	i	i	i	i	-1.08
COc1cccc(OC)c1C(=O)OCC(=O)Nc1ccc(OC(F)(F)F)cc1	i	i	i	i	i	1.45
c1ccc(NC2=Nc3cccc4cccc2c34)cc1	i	i	i	i	i	-0.15
N=c1c(S(=O)(=O)c2ccc(Cl)cc2)cc2c(=O)n3ccccc3nc2n1CCN1CCOCC1	i	i	i	i	i	-0.84
CCOC(=O)C1=C(CS(=O)(=O)c2ccc(C)cc2)NC(=O)NC1c1cc(OC)c(O)c(OC)c1 (configuration not stated)	i	i	i	i	i	-0.1
CCCc1ccc2oc(C(=O)NCCN3CCCC(C(N)=O)C3)c(C)c2c1 (configuration not stated)	13*	i	i	i	i	-1.3
COCCn1c(N)c(Sc2ccc(Cl)cc2)c(=O)[nH]c1=O	i	i	i	i	i	0.08
COc1ccc(C(CNC(=O)c2cccc(Br)c2)N2CCCC2)cc1 (configuration not stated)	i	i	i	i	89*	-1.9
CSc1cccc(CN2CCC(Oc3ccc(C(=O)N4CCCCC4)cc3)CC2)c1	i	i	i	i	i	-5.54*
CCCCCCCCCCn1c2c(c(=N)c3c1CCC3)CCC2	i	-5.03*	i	i	52*	-8.56*
O=c1[nH][nH]c(-c2ccccc2)c1C=Nc1cccc(Cl)c1	i	i	i	i	i	-0.16
COc1ccc(CCNc2nnc(Sc3nnnn3-c3ccccc3)s2)cc1OC	i	i	i	i	i	-4.47*
Cc1cc(N2CCCCC2)nc(N)n1	i	i	i	i	80*	2.22
Cc1ccc(C)c2[nH]c(=O)c(C(c3nnnn3Cc3ccco3)N3CCc4ccccc4C3)cc12 (configuration not stated)	11*	i	i	i	i	-1.25

Compound activity from PubChem.
